From ChEMBL document CHEMBL2311344, “Development of an in vivo active, dual EP1 and EP3 selective antagonist based on a novel acyl sulfonamide bioisostere” (Bioorg Med Chem Lett, 2013) come the findings set out here.

What is called pIC50 is the negative decadic logarithm of the IC50, by convention in mol/L. A higher pIC50 goes with a low IC50. The Ki is the dissociation constant of the complex between target and ligand, obtained from inhibition or displacement. A higher Ki goes with weaker binding. Broadly, the Kd is the concentration at which binding is half-saturated.

Molecules are shown by their SMILES. Activity calls are given as the source filed them. The calls are words filed in the database; no cut-off is given here. Where only a bound is given, the exact number is not on record here.

Sequence of Prostaglandin E2 receptor EP4 subtype (P32240 whole entry): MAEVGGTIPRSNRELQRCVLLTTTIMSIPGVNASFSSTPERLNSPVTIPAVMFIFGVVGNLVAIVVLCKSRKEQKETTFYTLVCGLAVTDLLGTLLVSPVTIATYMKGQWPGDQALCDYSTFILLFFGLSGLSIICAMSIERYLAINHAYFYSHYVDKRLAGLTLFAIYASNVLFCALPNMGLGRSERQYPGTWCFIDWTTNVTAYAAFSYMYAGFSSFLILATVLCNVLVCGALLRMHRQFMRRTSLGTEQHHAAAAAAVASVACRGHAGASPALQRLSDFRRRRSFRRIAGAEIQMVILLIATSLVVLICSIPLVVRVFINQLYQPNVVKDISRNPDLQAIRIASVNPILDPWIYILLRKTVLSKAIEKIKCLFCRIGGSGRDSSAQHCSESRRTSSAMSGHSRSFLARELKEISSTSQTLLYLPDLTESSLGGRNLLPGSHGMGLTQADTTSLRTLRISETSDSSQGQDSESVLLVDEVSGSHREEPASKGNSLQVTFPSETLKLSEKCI

The first experiment addresses T1, Prostaglandin E2 receptor EP1 subtype (Mus musculus) (UniProt P35375).
T1 sequence (whole entry): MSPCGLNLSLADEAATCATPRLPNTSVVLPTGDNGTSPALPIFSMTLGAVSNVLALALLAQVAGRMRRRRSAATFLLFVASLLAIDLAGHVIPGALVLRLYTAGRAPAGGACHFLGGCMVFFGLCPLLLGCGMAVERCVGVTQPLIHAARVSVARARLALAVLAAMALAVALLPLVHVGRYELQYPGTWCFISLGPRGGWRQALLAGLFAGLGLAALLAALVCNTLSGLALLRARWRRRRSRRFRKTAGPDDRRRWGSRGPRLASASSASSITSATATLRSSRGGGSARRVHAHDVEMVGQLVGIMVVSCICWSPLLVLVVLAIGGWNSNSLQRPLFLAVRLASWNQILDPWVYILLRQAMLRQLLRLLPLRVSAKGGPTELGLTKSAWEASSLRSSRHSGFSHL
The experiment in a line: Antagonist activity at mouse EP1 receptor expressed in CHOK1 cells assessed as inhibition of 17PTPGE2-induced calcium influx at >100 uM. The conditions noted are these: CHO-K1. The format is functional, cell-based.
In the case of `CCCS(=O)(=O)NC(=O)c1cccc(Cc2cc(Cl)ccc2OCc2ccc(Cl)cc2F)n1`, the outcome was inactive.

In a further experiment the target is T2, Thromboxane A2 receptor (Mus musculus, UniProt P30987).
T2 sequence (P30987 whole entry): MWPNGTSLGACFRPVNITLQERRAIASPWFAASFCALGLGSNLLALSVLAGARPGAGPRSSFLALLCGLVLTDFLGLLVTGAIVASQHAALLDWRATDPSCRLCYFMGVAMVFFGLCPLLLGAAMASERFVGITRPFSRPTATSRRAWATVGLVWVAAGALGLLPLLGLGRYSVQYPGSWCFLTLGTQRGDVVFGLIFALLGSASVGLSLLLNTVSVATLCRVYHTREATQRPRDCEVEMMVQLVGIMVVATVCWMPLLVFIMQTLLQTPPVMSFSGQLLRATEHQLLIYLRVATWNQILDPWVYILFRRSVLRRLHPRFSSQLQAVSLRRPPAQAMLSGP
Briefly: Antagonist activity at mouse TP receptor.
Details: not given
Put shortly: (§1)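 Affinity at mouse EP2, EP3 and EP4 is given as pKI. Signalling through mouse TP is given as pIC50. Mean ± SEM of at least three independent experiments, each run in triplicate.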
`O=C(NCC1CC1)c1cccc(Cc2cc(Cl)ccc2OCc2ccc(Cl)cc2F)n1` yielded a negative logarithm of the IC50 (pIC50) of under 6.

As for `O=C(NS(=O)(=O)c1ccc(Cl)c(Cl)c1)c1cccc(Cc2cc(Cl)ccc2OCc2ccc(Cl)cc2F)n1`, the pIC50 was under 6.

Take `Cc1ccc(S(=O)(=O)NC(=O)c2cccc(Cc3cc(Cl)ccc3OCc3ccc(Cl)cc3F)n2)cc1`: the pIC50 was under 6.

`CCCS(=O)(=O)NC(=O)c1cccc(Cc2cc(Cl)ccc2OCc2ccc(Cl)cc2F)n1`: the pIC50 is under 6.

The next experiment has as its target Prostaglandin E2 receptor EP4 subtype (Mus musculus, UniProt P32240). The experiment in a line: Antagonist activity at mouse EP4 receptor.
Details: not given
Put shortly: as §1
Take `O=C(NCC1CC1)c1cccc(Cc2cc(Cl)ccc2OCc2ccc(Cl)cc2F)n1`: the Ki is over 1000 nM.

Turning to `O=C(NS(=O)(=O)c1ccc(Cl)c(Cl)c1)c1cccc(Cc2cc(Cl)ccc2OCc2ccc(Cl)cc2F)n1`, the Ki was over 1000 nM.

The compound `Cc1ccc(S(=O)(=O)NC(=O)c2cccc(Cc3cc(Cl)ccc3OCc3ccc(Cl)cc3F)n2)cc1` showed a Ki of over 1000 nM.

Compound `CCCS(=O)(=O)NC(=O)c1cccc(Cc2cc(Cl)ccc2OCc2ccc(Cl)cc2F)n1` had a Ki of over 1000 nM.

For the next experiment, the target named is Prostaglandin E2 receptor EP2 subtype (Mus musculus, UniProt Q62053). Briefly: Antagonist activity at mouse EP2 receptor.
Sequence of Prostaglandin E2 receptor EP2 subtype (Q62053 whole entry): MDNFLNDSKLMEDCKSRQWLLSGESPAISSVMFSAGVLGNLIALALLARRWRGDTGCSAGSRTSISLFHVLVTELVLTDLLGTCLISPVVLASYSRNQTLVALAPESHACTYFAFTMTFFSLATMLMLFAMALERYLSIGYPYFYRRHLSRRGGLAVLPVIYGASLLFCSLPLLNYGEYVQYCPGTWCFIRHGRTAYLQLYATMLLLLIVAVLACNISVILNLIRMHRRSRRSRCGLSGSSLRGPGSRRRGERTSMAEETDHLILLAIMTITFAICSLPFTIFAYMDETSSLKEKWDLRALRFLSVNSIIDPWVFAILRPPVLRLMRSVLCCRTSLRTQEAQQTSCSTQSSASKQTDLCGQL
Details: not given
Put shortly: as §1
On to `O=C(NCC1CC1)c1cccc(Cc2cc(Cl)ccc2OCc2ccc(Cl)cc2F)n1`, for which the Ki was over 1000 nM.

The compound `O=C(NS(=O)(=O)c1ccc(Cl)c(Cl)c1)c1cccc(Cc2cc(Cl)ccc2OCc2ccc(Cl)cc2F)n1` showed an inhibition constant Ki of over 1000 nM.

The compound `Cc1ccc(S(=O)(=O)NC(=O)c2cccc(Cc3cc(Cl)ccc3OCc3ccc(Cl)cc3F)n2)cc1` gave a Ki of over 1000 nM.

`CCCS(=O)(=O)NC(=O)c1cccc(Cc2cc(Cl)ccc2OCc2ccc(Cl)cc2F)n1` showed a Ki of over 1000 nM.

Another experiment has as its target T3, Prostaglandin E2 receptor EP3 subtype (Mus musculus, UniProt P30557).
T3 sequence (P30557 whole entry): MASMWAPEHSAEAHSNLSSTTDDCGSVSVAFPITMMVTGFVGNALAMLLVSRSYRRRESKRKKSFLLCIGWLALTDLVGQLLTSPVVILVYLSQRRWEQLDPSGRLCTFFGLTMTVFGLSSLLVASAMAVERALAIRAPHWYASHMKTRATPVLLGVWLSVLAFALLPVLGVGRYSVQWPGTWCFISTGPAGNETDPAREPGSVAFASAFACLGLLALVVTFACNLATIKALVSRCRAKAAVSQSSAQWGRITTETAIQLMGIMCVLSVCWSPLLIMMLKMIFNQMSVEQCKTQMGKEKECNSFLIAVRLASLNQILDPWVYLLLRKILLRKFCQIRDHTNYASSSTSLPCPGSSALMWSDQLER
Briefly: Antagonist activity at mouse EP3 receptor.
Details: not given
A digest of the protocol: as §1
Compound `O=C(NCC1CC1)c1cccc(Cc2cc(Cl)ccc2OCc2ccc(Cl)cc2F)n1` showed a Ki of over 1000 nM.

As for `O=C(NS(=O)(=O)c1ccc(Cl)c(Cl)c1)c1cccc(Cc2cc(Cl)ccc2OCc2ccc(Cl)cc2F)n1`, the Ki was 66.1 nM.

Consider `Cc1ccc(S(=O)(=O)NC(=O)c2cccc(Cc3cc(Cl)ccc3OCc3ccc(Cl)cc3F)n2)cc1`, for which the Ki was over 1000 nM.

Turning to `CCCS(=O)(=O)NC(=O)c1cccc(Cc2cc(Cl)ccc2OCc2ccc(Cl)cc2F)n1`, the Ki is over 1000 nM.

A further experiment deals with T4, Prostaglandin E2 receptor EP1 subtype (Mus musculus, UniProt P35375).
T4 sequence (P35375 whole entry): T1 sequence (whole entry)
The experiment in a line: Antagonist activity at mouse EP1 receptor expressed in CHOK1 cells assessed as inhibition of 17PTPGE2-induced calcium influx. The conditions noted are these: read-out: Kd. Type of experiment: functional, cell-based, CHO-K1. Put shortly:
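CHOk1 cells expressing mouse EP1 were treated with six antagonist concentrations, then challenged with a concentration range of the EP1 agonist 17-phenyl-ω-trinor PGE2. pKD/KD came from transformed Schild regression of the concentration-response curves. Mean ± SEM of at least two independent experiments, each in duplicate.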
In the case of `O=C(NCC1CC1)c1cccc(Cc2cc(Cl)ccc2OCc2ccc(Cl)cc2F)n1`, the Kd stood at 549 nM.

For `O=C(NS(=O)(=O)c1ccc(Cl)c(Cl)c1)c1cccc(Cc2cc(Cl)ccc2OCc2ccc(Cl)cc2F)n1`, the Kd was 214 nM.

Turning to `Cc1ccc(S(=O)(=O)NC(=O)c2cccc(Cc3cc(Cl)ccc3OCc3ccc(Cl)cc3F)n2)cc1`, the Kd was determined as 214 nM.
